Data: ChEMBL document CHEMBL4428090, “Modeling, Synthesis, and Biological Evaluation of Potential Retinoid X Receptor (RXR)-Selective Agonists: Analogues of 4-[1-(3,5,5,8,8-Pentamethyl-5,6,7,8-tetrahydro-2-naphthyl)ethynyl]benzoic Acid (Bexarotene) and 6-(Ethyl(5,5,8,8-tetrahydronaphthalen-2-yl)amino)nicotinic Acid (NEt-TMN)” (J Med Chem, 2016)
The source made the active and inactive calls. No cut-off for these calls is given here.

Columns and labels:
[1] = target: T1, Retinoic acid receptor RXR-alpha (Homo sapiens) (UniProt P19793); assay: Agonist activity at human RXRalpha expressed in human HCT116 cells assessed as increase in RXRE-mediated transcription at 1000 nM incubated for 24 hrs by RXRE luciferase reporter gene assay relative to bexarotene; format: cell-based
T1 sequence (whole entry): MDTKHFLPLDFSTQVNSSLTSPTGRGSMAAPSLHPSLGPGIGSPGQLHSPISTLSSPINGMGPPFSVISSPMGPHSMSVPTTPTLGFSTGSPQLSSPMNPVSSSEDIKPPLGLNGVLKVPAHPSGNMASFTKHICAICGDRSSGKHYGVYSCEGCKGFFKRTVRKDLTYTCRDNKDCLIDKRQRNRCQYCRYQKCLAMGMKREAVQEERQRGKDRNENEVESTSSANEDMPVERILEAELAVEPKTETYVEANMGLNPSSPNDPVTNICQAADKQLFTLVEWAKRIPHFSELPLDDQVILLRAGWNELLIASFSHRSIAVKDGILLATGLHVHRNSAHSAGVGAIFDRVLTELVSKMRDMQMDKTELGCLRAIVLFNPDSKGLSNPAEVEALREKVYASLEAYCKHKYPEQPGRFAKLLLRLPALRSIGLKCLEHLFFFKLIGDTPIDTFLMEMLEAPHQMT
How it was run: (§1)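 HCT-116 cells (80,000/well) co-transfected for 24 h with 250 ng RXRE-luciferase reporter (DR1 element from the rat cellular retinol binding protein II gene), 25 ng pSG5-human RXRα and 20 ng renilla. Dosed 24 h at 25, 100 or 1000 nM final; ethanol or DMSO vehicle 0.1%. Dual-luciferase read-out. Three independent assays in triplicate; bexarotene = 100%.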

[2] = target: T2, Retinoid X receptor (Homo sapiens) (UniProt P28702+P48443+P19793); assay: Agonist activity at human RXR binding domain and activation domain expressed in human HCT116 cells assessed as rexinoid activity at 100 nM incubated for 24 hrs by luciferase reporter gene based mammalian two-hybrid assay relative to bexarotene; format: cell-based
How it was run: (§2)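 HCT-116 cells plated overnight (80,000/well, DMEM with 10% FBS), co-transfected for 24 h with human RXR binding-domain (bait) and activation-domain (prey) vectors, pFR-Luc Gal4 reporter and renilla control. Treated 24 h at 25, 100 or 1000 nM final; vehicle ethanol or DMSO 0.1%. Dual-luciferase read-out. Three independent assays in triplicate; bexarotene set to 100%.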

[3] = target: T1, Retinoic acid receptor RXR-alpha (Homo sapiens); assay: Agonist activity at human RXRalpha expressed in human HCT116 cells assessed as increase in RXRE-mediated transcription at 100 nM incubated for 24 hrs by RXRE luciferase reporter gene assay relative to bexarotene; format: cell-based; how it was run: as §1
Retinoid X receptor = target: T3, Retinoid X receptor (Homo sapiens, UniProt P28702+P48443+P19793); assay: Agonist activity at human RXR binding domain and activation domain expressed in human HCT116 cells assessed as rexinoid activity incubated for 24 hrs by luciferase reporter gene based mammalian two-hybrid assay; format: cell-based
T3 sequence (P28702 whole entry): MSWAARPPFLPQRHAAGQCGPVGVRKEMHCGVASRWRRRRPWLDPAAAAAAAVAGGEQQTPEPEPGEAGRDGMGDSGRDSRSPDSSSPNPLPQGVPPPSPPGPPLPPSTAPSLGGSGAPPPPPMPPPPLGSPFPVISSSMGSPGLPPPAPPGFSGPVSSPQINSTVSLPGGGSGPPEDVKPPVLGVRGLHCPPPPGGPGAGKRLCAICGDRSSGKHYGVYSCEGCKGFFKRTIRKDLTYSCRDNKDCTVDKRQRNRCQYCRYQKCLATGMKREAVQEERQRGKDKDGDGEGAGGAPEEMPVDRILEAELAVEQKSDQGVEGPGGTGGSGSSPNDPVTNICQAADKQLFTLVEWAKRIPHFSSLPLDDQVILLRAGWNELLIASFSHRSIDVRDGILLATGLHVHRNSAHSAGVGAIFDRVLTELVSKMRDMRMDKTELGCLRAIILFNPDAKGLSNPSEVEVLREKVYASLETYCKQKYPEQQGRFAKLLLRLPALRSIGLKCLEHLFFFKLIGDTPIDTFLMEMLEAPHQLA
T3 sequence (P48443 whole entry): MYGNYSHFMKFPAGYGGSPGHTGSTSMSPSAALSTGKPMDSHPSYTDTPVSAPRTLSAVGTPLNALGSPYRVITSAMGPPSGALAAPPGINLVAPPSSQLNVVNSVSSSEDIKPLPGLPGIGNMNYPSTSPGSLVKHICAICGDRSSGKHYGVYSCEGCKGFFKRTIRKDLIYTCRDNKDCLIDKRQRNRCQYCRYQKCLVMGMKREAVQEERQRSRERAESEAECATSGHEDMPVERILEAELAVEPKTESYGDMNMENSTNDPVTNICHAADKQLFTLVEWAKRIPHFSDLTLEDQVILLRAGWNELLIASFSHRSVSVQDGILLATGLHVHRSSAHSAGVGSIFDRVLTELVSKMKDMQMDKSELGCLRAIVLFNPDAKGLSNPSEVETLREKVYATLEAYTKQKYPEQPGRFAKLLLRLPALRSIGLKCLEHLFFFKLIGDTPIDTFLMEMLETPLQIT
T3 sequence (P19793 whole entry): T1 sequence (whole entry)

HuT78 [4] = assay: Growth inhibition of human HUT78 cells at 200 nM incubated for 72 hrs by MTS assay relative to bexarotene; format: functional; settings: HuT78, 72 h, read-out: GI
How it was run: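 Hut78 cells in RPMI with 10% FBS at 37°C, 5% CO2. Plated 7,500 cells/well and immediately dosed at 200 nM for 72 h. MTS read at A490; percent inhibition with media control set to 0.0, compared with bexarotene set to 100%. Mean of three independent experiments.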

[5] = target: T4, Retinoic acid receptor RXR-alpha/oxysterols receptor LXR-alpha (Homo sapiens, UniProt P19793+Q13133); assay: Agonist activity at human RXRalpha/LXRalpha expressed in human HCT116 cells assessed as reduction in SREBP-mediated transcription activity at 100 nM incubated for 24 hrs by luciferase reporter gene assay relative to bexarotene; format: cell-based; design: scale not given: the % may be the effect or the level left; settings: 0.1 µM
T4 sequence (P19793 whole entry): T1 sequence (whole entry)
T4 sequence (Q13133 whole entry): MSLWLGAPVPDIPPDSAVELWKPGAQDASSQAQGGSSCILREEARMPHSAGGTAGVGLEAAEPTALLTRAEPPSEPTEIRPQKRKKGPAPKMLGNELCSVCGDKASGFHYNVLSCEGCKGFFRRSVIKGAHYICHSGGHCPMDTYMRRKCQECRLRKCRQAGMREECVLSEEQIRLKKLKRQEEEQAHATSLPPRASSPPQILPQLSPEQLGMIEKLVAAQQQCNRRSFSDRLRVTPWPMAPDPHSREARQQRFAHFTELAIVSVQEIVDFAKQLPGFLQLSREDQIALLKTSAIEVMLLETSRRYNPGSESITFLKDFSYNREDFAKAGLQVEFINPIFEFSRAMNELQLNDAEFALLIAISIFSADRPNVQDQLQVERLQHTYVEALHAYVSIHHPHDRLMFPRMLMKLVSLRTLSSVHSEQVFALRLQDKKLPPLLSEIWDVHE
How it was run: (§3)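 HCT116 cells co-transfected for 24 h with 100 ng pBP1c(6500)-Luc (about 6500 bp murine SREBP-1c promoter), 10 ng human LXRα and 20 ng renilla. Treated 24 h with compound at 100 nM, alone or with 100 nM TO901317. Luciferase output. Three independent assays in triplicate; bexarotene = 100%.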

[6] = Mutagenicity in Saccharomyces cerevisiae D7 assessed as induction of mutagenesis by measuring forward and reverse mutations up to 0.1 mg/mL; format: toxicity
[7] = target: T4, Retinoic acid receptor RXR-alpha/oxysterols receptor LXR-alpha; assay: Agonist activity at human RXRalpha/LXRalpha expressed in human HCT116 cells assessed as reduction in SREBP-mediated transcription activity at 100 nM incubated for 24 hrs by luciferase reporter gene assay in presence of 100 nM LXR agonist TO901317 relative to bexarotene; format: cell-based; design: scale not given: the % may be the effect or the level left; settings: 0.1 µM; how it was run: as §3
[8] = target: T2, Retinoid X receptor (Homo sapiens); assay: Agonist activity at human RXR binding domain and activation domain expressed in human HCT116 cells assessed as rexinoid activity at 1000 nM incubated for 24 hrs by luciferase reporter gene based mammalian two-hybrid assay relative to bexarotene; format: cell-based; how it was run: as §2
[9] = target: T2, Retinoid X receptor (Homo sapiens); assay: Agonist activity at human RXR binding domain and activation domain expressed in human HCT116 cells assessed as rexinoid activity at 25 nM incubated for 24 hrs by luciferase reporter gene based mammalian two-hybrid assay relative to bexarotene; format: cell-based; how it was run: as §2
[10] = Lipid risk index, ratio of agonist activity at human RXRalpha/LXRalpha expressed in human HCT116 cells assessed as reduction in SREBP-mediated transcription activity to agonist activity at human RXRalpha expressed in human HCT116 cells assessed as increase in RXRE-mediated transcription
How it was run: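 Lipid risk index: SREBP-promoter luciferase activity (HCT116, LXRα-transfected, 100 nM compound with or without 100 nM TO901317, 24 h) divided by RXRE activity at 100 nM. The SREBP:RXRE ratio for bexarotene is set to 1.0.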

[11] = target: T1, Retinoic acid receptor RXR-alpha (Homo sapiens); assay: Agonist activity at human RXRalpha expressed in human HCT116 cells assessed as increase in RXRE-mediated transcription at 25 nM incubated for 24 hrs by RXRE luciferase reporter gene assay relative to bexarotene; format: cell-based; how it was run: as §1
[12] = target: T1, Retinoic acid receptor RXR-alpha (Homo sapiens); assay: Agonist activity at human RXRalpha expressed in human HCT116 cells assessed as increase in RXRE-mediated transcription incubated for 24 hrs by RXRE luciferase reporter gene assay; format: cell-based
[13] = target: T2, Retinoid X receptor (Homo sapiens); assay: Antagonist activity against human RXR binding domain and activation domain expressed in human HCT116 cells assessed as reduction in bexarotene-induced rexinoid activity incubated for 24 hrs by luciferase reporter gene based mammalian two-hybrid assay; format: cell-based
Homo sapiens = species: Homo sapiens; assay: Selectivity index, ratio of agonist activity at human RARalpha expressed in HEK293 cells assessed as increase in RARE-mediated transcription relative to bexarotene to agonist activity at human RXRalpha expressed in human HCT116 cells assessed as increase in RXRE-mediated transcription relative to bexarotene; format: cell-based
How it was run: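 HEK293 cells (60,000/well) transfected for 24 h with 250 ng pTK-DR5(X2)-Luc, 25 ng human RARα and 20 ng renilla. Treated 24 h at 100 nM; activity expressed as a percentage of all-trans-retinoic acid. This RARE activity is divided by 100 nM RXRE activity, with the bexarotene ratio set to 1.0.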

HuT78 [14] = assay: Inhibition of HDAC1 gene expression in human HUT78 cells at 100 nM incubated for 48 hrs by quantitative real-time PCR method; format: functional; settings: HuT78, 48 h
How it was run: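 Hut78 cells resuspended in RPMI with 1% FBS, plated 750,000/well and dosed at 100 nM for 48 h. Total RNA extracted, 0.5 µg DNase-treated RNA reverse-transcribed, then qPCR for HDAC1. Quantified by ΔΔCt, normalized to GAPDH and relative to vehicle-treated cells (2^-ΔΔCt).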

| Structure (SMILES) | Activity [1] | Activity [2] | Activity [3] | EC50 (Retinoid X receptor) | inhibition of growth at 0.2 µM (HuT78 [4]) | Activity [5] | Activity [6] | Activity [7] | Activity [8] | fold change (FC) [9] | Ratio [10] | Activity [11] | Activity [12] | Activity [13] | Activity [9] | Ratio (Homo sapiens) | fold change (FC) ([2]; in the assay text read “relative to activity at 25 nM” for “relative to bexarotene”) | inhibition at 0.1 µM (HuT78 [14]) |
| --- | --- | --- | --- | --- | --- | --- | --- | --- | --- | --- | --- | --- | --- | --- | --- | --- | --- | --- |
| CCN(c1ccc(C(=O)O)cc1)c1ccc2c(c1)C(C)(C)CCC2(C)C | Active | Active | 16 to 32% | 143.4 nM | 55 to 80% | 54 to 79% | Non-Toxic | Active | – | – | – | – | – | – | – | – | – | – |
| CCN(c1ccc2c(c1)C(C)(C)CCC2(C)C)c1ncc(C(=O)O)cn1 | 20 to 43% | 135 to 146% | 68 to 89% | 40.9 nM | > 85% | Active | Non-Toxic | 13 to 17% | 35 to 58% | 2 | 0.49 - 0.51 | 27 to 66% | – | – | – | – | – | – |
| Cc1cc2c(cc1C(=O)c1ccc(S(=O)(=O)O)cc1)C(C)(C)CCC2(C)C | – | inactive | – | > 80000 nM | – | Not Active | Non-Toxic | – | inactive | – | – | – | inactive | Dose-dependent effect | 0.6% | – | – | – |
| CCN(c1cnc(C(=O)O)cn1)c1cc2c(cc1C)C(C)(C)CCC2(C)C | Active | – | – | 295.5 nM | 35 to 51% | 54 to 79% | Non-Toxic | 29% | – | – | – | – | inactive | – | 3.4% | > 0.5 | 5 to 16 | – |
| C=C(c1ccc(S(=O)(=O)O)cc1)c1cc2c(cc1C)C(C)(C)CCC2(C)C | – | inactive | – | 18200 nM | – | Not Active | Non-Toxic | – | 17% | – | – | – | inactive | Dose-dependent effect | 0.8% | – | – | – |
| C=C(c1ccc(C(=O)O)cc1)c1cc2c(cc1C)C(C)(C)CCC2(C)C [BEXAROTENE] | – | – | – | – | – | – | Non-Toxic | – | – | – | – | – | – | – | – | – | – | 10% |
| CC1=C(/C=C/C(C)=C/C=C/C(C)=C/C(=O)O)C(C)(C)CCC1 | – | – | – | – | – | – | – | – | – | – | – | – | – | – | – | 9.5 | – | – |
| CCN(c1ccc(C(=O)O)cn1)c1cc2c(cc1C)C(C)(C)CCC2(C)C | 20 to 43% | 135 to 146% | 68 to 89% | 13.8 nM | > 85% | Active | Non-Toxic | 13 to 17% | 35 to 58% | 2 | 0.49 - 0.51 | 27 to 66% | – | – | – | – | – | – |
